Compounds with a hit are over-represented: about 2.7% of the library has one in this group of screens.
PAFAH2 inh – PAFAH2 (human) inhibition. Q99487. recombinant PAFAH2, FP-rhodamine activity probe, fluorescence polarization. inhibition, % at 3.39 µM. 340,000 tested, 0.99% active. AID 492956;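 active = inhibition above the mean over all tested compounds plus 3 SD, cut at about 30% in these data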;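 also: inhibitors block probe labeling of enzyme so polarization drops; 0% = enzyme with DMSO and 100% = wells lacking PAFAH2 protein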
pPAFAH FP inh – pPAFAH (human) enzyme inhibition; Q13093; inhibition, % at 3.39 µM; 330,000 tested, 1.5% active; AID 463082; recombinant pPAFAH, FP-rhodamine probe fluorescence polarization;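 active = inhibition above the mean inhibition across the screen plus 3 SD, cut at about 25% in these data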;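 also: inhibitors block binding of the rhodamine activity-based probe so polarization drops; 0% = enzyme with DMSO and 100% = wells lacking pPAFAH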
ARFGAP1 inh – inhibits rat ARF GTPase activating protein 1; 360,000 tested, 0.26% active; Arfgap1-stimulated ARF1 GTP hydrolysis, GDP FP detection; inhibition, % at 16.5 µM;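 active = inhibition above a per-plate limit, mean inhibition of low control wells plus 3 SD, cut at about 25% in these data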;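 also: 0% = DMSO wells with enzyme and 100% = wells lacking Arfgap1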
Target sequence (Q62848 1-136 limits assumed): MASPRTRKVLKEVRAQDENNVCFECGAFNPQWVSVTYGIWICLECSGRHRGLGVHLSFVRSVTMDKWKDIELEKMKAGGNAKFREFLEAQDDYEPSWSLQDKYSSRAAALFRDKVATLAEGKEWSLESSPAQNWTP
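Assay system: purified rat His6-Arfgap1 residues 1-136 (GAP domain); Reagent: human Δ17 ARF1 bound to GTP; Dosing: 16.5 µM single point, 1.26% DMSO; Times: GTP hydrolysis reaction 2 h at 25 °C; Signal: FP, GDP Alexa 633 tracer displaced from anti-GDP antibody, 620/688 nm; Measure: % inhibition from polarization.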
PAFAH1B2 FP inh – inhibitors of human PAFAH1B2. P68402. recombinant PAFAH1B2, FP-rhodamine activity probe, fluorescence polarization. inhibition, % at 3.39 µM. 340,000 tested, 1.2% active;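 active = inhibition above the mean of all tested compounds plus 3 SD, cut at about 24% in these data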;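 also: 0% = enzyme with DMSO and 100% = wells lacking PAFAH1B2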
PAFAH1B3 inh – inhibitors of human PAFAH1B3; Q15102; AID 492972; 340,000 tested, 0.28% active; recombinant PAFAH1B3, FP-rhodamine probe, fluorescence polarization; inhibition, % at 3.39 µM;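 active = inhibition above the screen-wide average of all tested compounds plus 3 SD, cut at about 25% in these data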;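 also: 0% = enzyme with DMSO only and 100% = wells lacking PAFAH1B3 protein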
ASAP1 GAP inh – blocks human ASAP1-stimulated Arf1 GTP hydrolysis; Q9ULH1; GDP FP detection; inhibition, % at 16.5 µM; 360,000 tested, 0.19% active; AID 624377; in the data active = inhibition above about 25%;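 also: 0% = vehicle with enzyme and substrate and 100% = no enzyme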
Target sequence (Q9ULH1 325-724 limits assumed): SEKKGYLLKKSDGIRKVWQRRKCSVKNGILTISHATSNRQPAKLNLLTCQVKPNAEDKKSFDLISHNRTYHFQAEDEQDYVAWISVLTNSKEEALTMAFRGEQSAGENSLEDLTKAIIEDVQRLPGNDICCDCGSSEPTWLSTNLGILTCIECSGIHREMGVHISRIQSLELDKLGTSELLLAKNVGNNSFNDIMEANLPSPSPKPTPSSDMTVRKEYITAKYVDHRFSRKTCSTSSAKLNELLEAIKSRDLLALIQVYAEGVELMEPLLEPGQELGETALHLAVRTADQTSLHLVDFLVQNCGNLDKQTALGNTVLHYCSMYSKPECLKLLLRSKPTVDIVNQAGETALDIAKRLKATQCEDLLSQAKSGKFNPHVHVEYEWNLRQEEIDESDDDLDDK
ASAP1 GAP conf – confirmation of human ASAP1 inhibitors; inhibition, % at 16.5 µM; 620 tested, 37% active; ASAP1-stimulated Arf1 GTPase, GDP fluorescence polarization; shares compounds with ASAP1 GAP inh;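 active = mean inhibition over triplicates exceeds the hit threshold derived for the earlier primary screening run, cut at about 25% in these data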
Active calls of the source: *; . = not tested or not shown.

SMILES	PAFAH2 inh	pPAFAH FP inh	ARFGAP1 inh	PAFAH1B2 FP inh	PAFAH1B3 inh	ASAP1 GAP inh	ASAP1 GAP conf
O=C(COC(=O)c1ccc(S(=O)(=O)N2CCCCC2)cc1)NCc1ccc(F)cc1	1	.	-2	0	-15	-12	.
Cc1c(O)nc2sc3ccccc3n2c1=O	.	2	14	.	.	4	.
Cc1ccc(OCCC(=O)OCC(=O)Nc2ccc(Cl)cn2)cc1	0	20	-9	6	-2	11	.
CC(C)C[C@@H](CNC(=O)OC(C)(C)C)NC(=O)c1nc[nH]c1C(=O)N[C@@H](CC(C)C)C(=O)CNC[C@H](CC(C)C)NC(=O)c1nc[nH]c1C(=O)N[C@@H](Cc1c[nH]c2ccccc12)C(=O)OC(C)(C)C	-16	3	10	-10	-16	32*	19
CCCc1cc(=O)oc2c(C)c(OCC(=O)NC3CC(C)(C)NC(C)(C)C3)ccc12	2	8	-10	0	9	27*	4
Cc1nc(NCCc2ccc(S(N)(=O)=O)cc2)c2c(C)c(C)sc2n1	-10	0	14	2	3	25*	3
C=CCN=C1NC(c2ccccc2C(F)(F)F)C(C(=O)OC)=C(C)N1Cc1cccc(C(F)(F)F)c1 (stereo not drawn)	.	.	11	.	.	-2	.
COc1ccc2cc(C(=O)Nc3ccc(Cl)cc3)sc(=O)c2c1OC	-64	-4	13	-24	-43	56*	56*
CCCCN(Cc1ccco1)C(=O)Cn1ncc2c(=O)oc3ccc(C)cc3c21	0	1	15	0	-10	30*	33*
Cc1ccc(-c2cc(C(=O)N/N=C/c3c(C)nn(-c4ccccc4)c3C)[nH]n2)cc1	-27	.	15	-10	-7	26*	7
NC(=O)CN1C(=O)NC2(CCCc3ccccc32)C1=O (stereo not drawn)	4	0	2	-3	10	25*	5
COc1ccc(C(=O)CCc2ccccc2)c(O)c1	0	3	-1	8	2	0	.
COC(=O)CC#C[C@H](C)[C@@H](NS(C)(=O)=O)C1CCCCC1	.	.	-4	.	.	-13	.
CC1CCCC(C)N1C(=O)COC(=O)CCC(=O)c1ccc(F)cc1 (stereo not drawn)	4	1	-4	4	7	29*	2
COc1cc2cc3c(N)c(C(=O)NCc4ccco4)sc3nc2cc1OC	0	24	.	-2	9	.	.
Cc1ccc(NS(=O)(=O)c2ccc3c(c2)NC(=O)CCS3)c(Cl)c1	8	6	-2	4	-1	-1	.
C[C@H](CO)N1C[C@H](C)[C@@H](CN(C)S(=O)(=O)c2ccc(F)cc2)Oc2ncc(Br)cc2C1=O	.	.	-6	.	.	4	.
Cc1nnc(-c2cccc(Br)c2)c2cn(-c3cccc(Br)c3)nc12	2	32*	14	-3	-6	27*	20
Cc1nc2c(nc1C)C(=O)c1ccccc1C2=O	4	.	8	4	8	-1	.
CCCNC(=O)c1ccc2c(=O)c(O)c(-c3ccc(OC)cc3)[nH]c2c1	-16	13	.	2	14	.	.
O=C(CSc1cccc2cccnc12)N/N=C/c1cccc(O)c1	1	5	-7	1	8	2	.
CS(=O)(=O)c1cccc(C(=O)OCC(=O)Nc2ccc3c(c2)OCO3)c1	28	2	1	2	-2	-6	.
CC1=NN(c2ccccc2)C(=O)C1N=Nc1cccc(O)c1 (stereo not drawn)	1	18	-2	5	14	29*	10
O=C(Nc1ccc(Br)cc1)c1cc(-c2ccncc2)nc2ccccc12	-12	11	17	-3	0	29*	16
O=C(CSc1ccc(Cl)cc1)NC(=O)c1ccccc1	3	0	0	21	9	11	.
SMILES	PAFAH2 inh	pPAFAH FP inh	ARFGAP1 inh	PAFAH1B2 FP inh	PAFAH1B3 inh	ASAP1 GAP inh	ASAP1 GAP conf
O=C1c2ccccc2/C(=C\c2ccc(Br)nc2)N1c1ccccc1	.	.	-5	.	.	5	.
COc1ccc(N2C(=O)[C@@H]3[C@H](C2=O)[C@H]2c4ccccc4C=CN2[C@@H]3C(C)=O)cc1	-5	1	22	3	17	49*	18
COc1ccc2oc(=O)c(-c3csc(Nc4cccc(O)c4)n3)cc2c1	-2	23	17	40*	29*	32*	48*
COC(=O)[C@]12C[C@H](CC(=O)NCc3cccs3)C(=O)N(Cc3ccc4c(c3)OCO4)C1=C[C@H](C(C)(C)C)O[C@@H]2C	.	.	-3	.	.	-9	.
Cc1c(OC(C)C(=O)N2C[C@H]3C[C@@H](C2)c2cccc(=O)n2C3)ccc2c3c(c(=O)oc12)CCC3 (stereo partly drawn)	0	5	10	-2	6	1	.
CC1(OC(=O)c2cnc3ccccc3n2)C(=O)C=C2C=C(c3ccc(C#N)cc3)OC=C2C1=O (stereo not drawn)	.	11	.	.	.	.	.
CC(Sc1ccsc1[N+](=O)[O-])C(=O)NCc1ccccc1 (stereo not drawn)	.	8	8	.	.	25*	3
NC1=NN(c2c(Cl)cc(Cl)cc2Cl)C(=O)C1	4	.	-5	4	5	26*	6
CC1(C)Cc2c(c(-c3ccco3)nc3sc4c(NCCO)ncnc4c23)CO1	0	4	-7	5	10	30*	1
Cc1nc(/C=C/c2ccccc2)[nH]c(=O)c1-c1ccccc1	0	4	-2	4	11	-2	.
Cc1cc(C(=O)CSc2nnc(N)s2)c(C)n1CCc1ccc(F)cc1	3	13	-4	10	12	16	.
COc1ccc(C(=O)CSc2nc(=O)n(Cc3cccnc3)c3c2CCC3)cc1	-1	.	13	4	1	26*	2
CC1OC2CC(=O)OC2C2=C1C(=O)c1c(O)cccc1C2=O (stereo not drawn)	.	.	0	.	.	37*	13
NS(=O)(=O)c1cc(C(=O)OCC(=O)NC2CCCCCCC2)ccc1Cl	9	.	-11	16	6	-11	.
Cc1cccc(/N=C/c2sc3ccccc3c2O)n1	-16	-3	21	-8	-11	28*	16
Cc1cc(N2CCN(CC(C)(C)O)C[C@H]2C)ccc1N1CCN(Cc2ccccc2)[C@@H](C)C1	.	.	11	.	.	6	.
COCCn1cnc2c(c1=O)c1nc3ccccc3nc1n2/N=C/c1ccc(OC)c(OC)c1	4	4	-13	6	9	33*	37*
Cn1cccc1/C=N\NC(=O)C1COc2ccc(C(C)(C)C)cc2O1 (stereo not drawn)	8	19	3	10	4	1	.
NC(Cc1ccc(C(F)(F)F)cc1)c1csc(Nc2ccc(C(=O)NCc3ccco3)cn2)n1 (stereo not drawn)	.	.	12	.	.	28*	13
